Consider 17 molecules from article PMC4018401 (Journal of Medicinal Chemistry, 2014).

One data set in a line: HepG2 cytotoxicity assay. The class given is cell-based. As to conditions: human, HepG2 cells.
Data set [1] in a line: Microsomal stability, rat and human liver microsomes. It is filed as in vitro ADME. As to conditions: rat and human hepatic microsomes.
Data set [2] deals with P. falciparum Tm93-C1088 (atovaquone resistant clinical isolate). Nature of the data set: SYBR Green I parasite growth inhibition, P. falciparum Tm93-C1088. It is filed as cell-based. As to conditions: Plasmodium falciparum, 72 h, read-out: EC50 TM93-C1088 (WRAIR). An outline of the steps:
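Atovaquone-resistant Thai isolate with cytochrome b Y268S, grown asynchronously in human erythrocytes (RPMI-1640/HEPES/hypoxanthine/Albumax II; 5% O2, 5% CO2, 90% N2). Triplicate 2-fold dilutions, 2% hematocrit, 0.2% starting parasitemia, 72 h at 37 °C. SYBR Green I dye–detergent added for 1 h in the dark at room temperature, fluorescence read at ex 497/em 520 nm. EC50 by nonlinear regression against drug-free wells; at least three determinations.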

Data set [3] addresses T1, P. falciparum cytochrome bc1 complex (Plasmodium falciparum, UniProt Q02768).
T1 sequence (Q02768 1-376): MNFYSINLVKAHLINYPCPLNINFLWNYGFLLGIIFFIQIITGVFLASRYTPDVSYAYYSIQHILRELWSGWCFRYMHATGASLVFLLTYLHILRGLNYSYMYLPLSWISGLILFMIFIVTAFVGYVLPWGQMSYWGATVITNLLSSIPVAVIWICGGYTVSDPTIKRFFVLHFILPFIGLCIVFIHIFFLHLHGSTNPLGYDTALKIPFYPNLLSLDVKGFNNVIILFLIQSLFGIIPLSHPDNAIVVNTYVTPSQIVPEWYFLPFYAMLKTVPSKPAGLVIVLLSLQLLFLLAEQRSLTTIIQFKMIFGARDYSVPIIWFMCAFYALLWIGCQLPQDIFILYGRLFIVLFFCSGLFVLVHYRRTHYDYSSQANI
Nature of the data set: Inhibition of P. falciparum cytochrome bc1. It is filed as biochemical. An outline of the steps: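 Cytochrome c reductase assays. P. falciparum mitochondria: stirred cuvette at 35 °C with 100 μM decylubiquinol, 100 μM horse heart cytochrome c, 0.1 mg/mL dodecyl maltoside, 60 mM HEPES pH 7.4, 10 mM malonate, 1.0 mM EDTA, 2.0 mM KCN. Human HEK-293 mitochondria: detergent-solubilised; 50 mM Tricine pH 8.0, 100 mM KCl, 4 mM KCN, 50 μM each substrate. Baseline-subtracted initial rates expressed as fraction of uninhibited control.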

Data set [4] has as its system P. yoelii (Kenya strain) infected mice. As to conditions: side-by-side tests; cited from earlier work.
Data set [5] shares this test system. Briefly: In vivo efficacy against murine malaria. On the set-up: species or system Plasmodium yoelii. As to conditions: for in vivo antimalarial activity: P. yoelii in mice, oral; for times less effective than 7 against murine malaria: relative to compound 7. An outline of the steps:
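Female CF1 mice infected intravenously with 2.5–5.0 × 105 P. yoelii (Kenya strain) parasitized erythrocytes from a donor; groups of four. Test compound in PEG-400 given by oral gavage once daily for 4 days, starting the day after inoculation; initial doses 0.1–10 mg/kg/day, adjusted if needed. Chloroquine phosphate as positive control. Day-5 parasitemia read from Giemsa smears. Cure means parasite-free 30 days after the last dose; NRD is the dose needed for cure.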

The molecule `Cc1[nH]c2ccccc2c(=O)c1-c1ccc(Oc2ccccc2)cc1` [Compound 3, 2-Methyl-3-(4-phenoxyphenyl)quinolin-4(1H)-one] gave an IC50 in the data set “HepG2 cytotoxicity assay” above 10 µM. Molecule `Cc1[nH]c2ccccc2c(=O)c1-c1ccc(Oc2ccc(OC(F)(F)F)cc2)cc1` [Compound 4, 2-Methyl-3-(4-(4-(trifluoromethoxy)phenoxy)phenyl)quinolin-4(1H)-one] showed an IC50 in the data set “HepG2 cytotoxicity assay” above 10 µM. Further, the “metabolic stability in microsomes” value in data set [1] was “no detectable degradation”. On to `Cc1[nH]c2ccc(Cl)cc2c(=O)c1-c1ccc(Oc2ccc(OC(F)(F)F)cc2)cc1` [Compound 5, 6-Chloro-2-methyl-3-(4-(4-(trifluoromethoxy)phenoxy)phenyl)quinolin-4(1H)-one], for which the IC50 in the data set “HepG2 cytotoxicity assay” is above 10 µM. Regarding `COc1ccc2c(=O)c(-c3ccc(Oc4ccc(OC(F)(F)F)cc4)cc3)c(C)[nH]c2c1` [Compound 6, 7-Methoxy-2-methyl-3-(4-(4-(trifluoromethoxy)phenoxy)phenyl)quinolin-4(1H)-one], the IC50 in “HepG2 cytotoxicity assay” was above 10 µM. Also, the “metabolic stability in microsomes” value in data set [1] was “metabolized at a moderate to intermediate rate”. For the molecule `COc1cc2[nH]c(C)c(-c3ccc(Oc4ccc(OC(F)(F)F)cc4)cc3)c(=O)c2cc1Cl` [Compound 7, 6-Chloro-7-methoxy-2-methyl-3-(4-(4-(trifluoromethoxy)phenoxy)phenyl) quinolin-4(1H)-one], the IC50 in “HepG2 cytotoxicity assay” was above 10 µM. Further, in data set [2], the EC50 amounted to 0.001 µM. Moreover, the “parasite selectivity (P. falciparum vs human cytochrome bc1)” value in data set [3] is at least 20000 fold. The “fold more effective than atovaquone against murine malaria” value in data set [4] is 30 fold. Molecule `COc1cc2[nH]c(C)c(-c3ccc(Oc4ccccc4)cc3)c(=O)c2cc1F` [Compound 13, 6-Fluoro-7-methoxy-2-methyl-3-(4-phenoxyphenyl)quinolin-4(1H)-one] displayed an IC50 in the data set “HepG2 cytotoxicity assay” above 10 µM.

Consider `Cc1[nH]c2ccc(F)cc2c(=O)c1-c1ccc(Oc2ccc(OC(F)(F)F)cc2)cc1` [Compound 18a, 6-Fluoro-2-methyl-3-(4-(4-(trifluoromethoxy)phenoxy)phenyl)quinolin-4(1H)-one], for which, in “HepG2 cytotoxicity assay”, the IC50 is above 10 µM. `COc1cc2[nH]c(C)c(-c3ccc(Oc4ccc(OC(F)(F)F)cc4)cc3)c(=O)c2cc1F` [Compound 18b, 6-Fluoro-7-methoxy-2-methyl-3-(4-(4-(trifluoromethoxy)phenoxy)phenyl)quinolin-4(1H)-one] came in with an IC50 in the data set “HepG2 cytotoxicity assay” above 10 µM.

Take `COc1cc2[nH]c(C)c(-c3ccc(Oc4cccc(OC(F)(F)F)c4)cc3)c(=O)c2cc1Cl` [Compound 20a, 6-Chloro-7-methoxy-2-methyl-3-(4-(3-(trifluoromethoxy)phenoxy)phenyl)quinolin-4(1H)-one]: the “in vivo antimalarial activity” value in data set [5] was “ineffective in vivo”. In addition, the “metabolic stability in microsomes” value in data set [1] is on record as “metabolically unstable”.

Take `COc1cc2[nH]c(C)c(-c3ccc(Oc4ccc(C(F)(F)F)cc4)cc3)c(=O)c2cc1Cl` [Compound 20b, 6-Chloro-7-methoxy-2-methyl-3-(4-(4-(trifluoromethyl)phenoxy)phenyl)quinolin-4(1H)-one]: the “metabolic stability in microsomes” value in data set [1] is on record as “metabolically stable”. `COc1cc2[nH]c(C)c(-c3ccc(Oc4ccc(Cl)cc4)cc3)c(=O)c2cc1Cl` [Compound 20c, 6-Chloro-3-(4-(4-chlorophenoxy)phenyl)-7-methoxy-2-methylquinolin-4(1H)-one]: the “times less effective than 7 against murine malaria” value in data set [5] is 3–10 times. For the same molecule, the IC50 in the data set “HepG2 cytotoxicity assay” is above 10 µM. The “metabolic stability in microsomes” value in data set [1] is “metabolically stable”. Turning to `COc1cc2[nH]c(C)c(-c3ccc(Oc4ccc(F)cc4)cc3)c(=O)c2cc1Cl` [Compound 20d, 6-Chloro-3-(4-(4-fluorophenoxy)phenyl)-7-methoxy-2-methylquinolin-4(1H)-one], the “metabolic stability in microsomes” value in data set [1] is listed as “metabolically stable”. Regarding `COc1cc2[nH]c(C)c(-c3ccc(Oc4ccc(OC(F)(F)F)cc4)nc3)c(=O)c2cc1Cl` [Compound 25a, 6-Chloro-7-methoxy-2-methyl-3-(6-(4-(trifluoromethoxy)phenoxy)pyridin-3-yl)quinolin-4(1H)-one], the “times less effective than 7 against murine malaria” value in data set [5] is recorded as 3–10 times. This molecule also displayed a concentration for half-maximal inhibition (IC50) in the data set “HepG2 cytotoxicity assay” above 10 µM. As to `COc1cc2[nH]c(C)c(-c3ccc(Oc4ccc(OC(F)(F)F)cc4)cn3)c(=O)c2cc1Cl` [Compound 25b, 6-Chloro-7-methoxy-2-methyl-3-(5-(4-(trifluoromethoxy)phenoxy)pyridin-2-yl)quinolin-4(1H)-one], in the data set “HepG2 cytotoxicity assay”, the IC50 was above 10 µM. The molecule `COc1cc2[nH]c(C)c(-c3cnc(Oc4ccc(OC(F)(F)F)cc4)nc3)c(=O)c2cc1Cl` [Compound 25c, 6-Chloro-7-methoxy-2-methyl-3-(2-(4-(trifluoromethoxy)phenoxy)pyrimidin-5-yl)quinolin-4(1H)-one] yielded a half-maximal inhibitory concentration (IC50) in “HepG2 cytotoxicity assay” above 10 µM. On the same count and under the same terms, the result for `O=C1C(O)=C([C@H]2CC[C@H](c3ccc(Cl)cc3)CC2)C(=O)c2ccccc21` [atovaquone, reference compound] reads above 10 µM. Turning to `CCCCCCCc1c(C)nc2cc(OC)ccc2c1O` [endochin, reference compound], the “in vivo antimalarial activity” value in data set [5] is “inactive in vivo”. The IC50 in the data set “HepG2 cytotoxicity assay” was above 10 µM.
